RGS4 act = RGS4 potentiation or activation. HEK293 M3R/inducible RGS4, carbachol calcium flux Fluo4; stronger effect = lower value. B-score at 10 µM. hit rate 0.92% among 310,000. AID 463111;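 active means B-score of the integrated calcium signal more than 4 SD below the library mean, with starting fluorescence not abnormally high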;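 further: negative B-score means reduced calcium response which marks RGS4 activation or potentiation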
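Detection: kinetic calcium fluorescence imaging with Fluo4-AM dye, 2 µM / Material: HEK293 cells with stable M3R and inducible RGS4 / Schedule: recording 10 s baseline at 1 Hz, 100 s post-agonist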
MrgX1 agonist = agonists of human MrgX1 receptor; hit rate 0.44% among 310,000; Q96LB2; B-score at 10 µM; MrgX1-HEK293 cells, Fluo-4 calcium fluorescence, agonist mode; stronger effect = higher value;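 active means calcium response B-score plate-corrected fluorescence ratio at least 3 library SD, with starting fluorescence B-score inside 5 SD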
Target sequence (Q96LB2 whole entry, looked up): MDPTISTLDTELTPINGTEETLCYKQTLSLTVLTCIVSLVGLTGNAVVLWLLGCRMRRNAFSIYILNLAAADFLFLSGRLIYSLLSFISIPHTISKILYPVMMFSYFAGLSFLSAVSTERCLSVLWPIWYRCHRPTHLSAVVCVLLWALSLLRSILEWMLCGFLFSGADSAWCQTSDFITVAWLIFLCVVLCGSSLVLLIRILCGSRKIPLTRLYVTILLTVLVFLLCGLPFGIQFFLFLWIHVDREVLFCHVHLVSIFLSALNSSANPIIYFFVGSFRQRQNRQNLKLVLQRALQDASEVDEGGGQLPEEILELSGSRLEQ
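System: HEK293 cells stably expressing human MrgX1 receptor; Dosing: test compound in the initial addition of three; Schedule: overnight plating, then 30 min 37 °C plus 30 min room-temperature dye loading; Detection: kinetic calcium dye fluorescence, Fluo-4 NW; Controls: per-plate positive and negative controls for Z′ factor.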
MrgX1 antagonist = blocks BAM8-22 activation of human MrgX1 receptor | Q96LB2 | MRGX1-HEK293 calcium flux, Fluo-4, BAM8-22 antagonism; stronger effect = lower value | B-score at 10 µM | hit rate 1.3% among 310,000;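 active means calcium-response B-score plate-corrected more than 3 library SD below zero, starting fluorescence within 5 deviations, no agonist response on first addition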;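 further: peak minus trough fluorescence over baseline after final BAM8-22 challenge near maximal dose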
MrgX1 allo act = allosterically activates human MrgX1 receptor signaling. Q96LB2. MrgX1-HEK293, Fluo-4 calcium flux, FDSS; stronger effect = higher value. B-score at 10 µM. hit rate 0.63% among 310,000;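 active means plate-corrected calcium response at least 3 library SD above typical, normal starting fluorescence, not activating the receptor alone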;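 further: compound read alongside a low EC10 to EC30 dose of BAM8-22 agonist; peak minus trough fluorescence over baseline measured at the second addition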
RGS4 inh = human RGS4 inhibition; P49798; HEK293 M3R/RGS4 inducible, Fluo-4 calcium flux; stronger effect = higher value; triggered by carbachol at its EC20; B-score at 10 µM; hit rate 0.45% among 310,000;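 active means B-score, a plate-corrected calcium signal, over three deviations above library mean, with baseline fluorescence within five deviations of library mean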;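 further: RGS4 expression induced by doxycycline in cells with stable M3 receptor; B-score is computed from the integrated fluorescence ratio over baseline after carbachol; higher B-score means a larger calcium signal and so more RGS4 inhibition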
Target sequence (P49798 whole entry, looked up): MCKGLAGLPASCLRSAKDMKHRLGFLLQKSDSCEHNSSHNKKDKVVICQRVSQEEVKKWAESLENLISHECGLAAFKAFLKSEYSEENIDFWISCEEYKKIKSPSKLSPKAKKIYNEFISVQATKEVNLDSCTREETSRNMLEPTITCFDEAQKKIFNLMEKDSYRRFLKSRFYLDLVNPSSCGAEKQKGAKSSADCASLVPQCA
MrgX1 allo conf = reconfirmed allosteric activator of human MrgX1 receptor | shares compounds with MrgX1 allo act | MrgX1-HEK293, Fluo-4 calcium fluorescence, FDSS | activation (ratio percentage), % at 10 µM | hit rate 13% among 1,200 | AID 602413;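 active means ratio at least 3 SD above the weak peptide control, stable starting fluorescence, no direct agonism earlier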;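 further: compound followed by low BAM8-22 agonist challenge near EC20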
HEK293 Ca flux = counter-screen for MrgX1 antagonists: effect in parental HEK293 cells. shares compounds with MrgX1 antagonist. Fluo-4 calcium fluorescence, FDSS. fluorescence ratio F(max-min)/F0 at 10 µM. hit rate 2% among 4,000;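 active means duplicate-averaged calcium fluorescence ratio at least three times the standard deviation of buffer wells, a nonspecific response in parental cells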
HEK293 Ca counter = activity in parental HEK293 cells without MrgX1. shares compounds with MrgX1 antagonist. parental HEK293 calcium flux, Fluo-4 fluorescence ratio; stronger effect = higher value. fluorescence ratio F(max-min)/F0 at 10 µM. hit rate 0.4% among 4,000;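 active means calcium fluorescence ratio, averaged over duplicates, at least 3 SD of the buffer-well ratio, meaning a nonspecific response in receptor-free cells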;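 further: untransfected parental HEK293 lacking MrgX1 used as counterscreen for MrgX1 allosteric activators; fluorescence change taken during the second addition on a kinetic imager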
HEK293 Ca cntr2 = counter-screen for MrgX1 activators: effect in parental HEK293 cells | shares compounds with MrgX1 antagonist | Fluo-4 calcium fluorescence (FDSS); stronger effect = higher value | fluorescence ratio F(max-min)/F0 at 10 µM | hit rate 8.7% among 4,000 | AID 624115;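 active means calcium fluorescence ratio at least three times the spread of buffer wells, meaning a non-specific response in parental cells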
Large screens that a line does not name were inactive (follow-up assays come after a bar, where shown). This is a sample that favours compounds with a hit; in the whole collection about 3.5% have one here.

C/C(=N/OCC(=O)Nc1ccc(C)cc1C)c1cccs1	MrgX1 allo act 27.2 | MrgX1 allo conf 3.9% | HEK293 Ca flux inactive | HEK293 Ca counter inactive | HEK293 Ca cntr2 inactive
S=c1nc[nH]c2c1sc1nc(N3CCOCC3)c3c(c12)CCCC3	MrgX1 allo act 7.4 | MrgX1 allo conf inactive | HEK293 Ca flux inactive | HEK293 Ca counter inactive | HEK293 Ca cntr2 inactive
CC(NC(=O)c1ccc(N)cc1)c1ccccc1 (stereo not given)	MrgX1 allo act 7.4 | MrgX1 allo conf inactive | HEK293 Ca flux inactive | HEK293 Ca counter inactive | HEK293 Ca cntr2 inactive
O=C(NC1CCCC1)C1CCN(C(=O)c2cc(Cl)ccc2Cl)CC1	none
Cc1ncc(CO)c(/C=N/NC(=O)c2cc(Br)ccc2O)c1O	none
O=C(Nc1nnc(-c2ccncc2)o1)c1cccc(N2C(=O)CCC2=O)c1	none
O=C(CCc1ccccc1)Nc1nc2n(n1)C(c1ccccc1)CC(=O)N2 (stereo not given)	MrgX1 allo act 21 | MrgX1 allo conf inactive | HEK293 Ca flux inactive | HEK293 Ca counter inactive | HEK293 Ca cntr2 inactive
OCc1cn(-c2ccccc2)nc1-c1ccc2c(c1)OCCO2	MrgX1 allo act 39 | MrgX1 allo conf 21% | HEK293 Ca flux inactive | HEK293 Ca counter inactive | HEK293 Ca cntr2 inactive
COC(=O)Cc1cc(OC)c(OC)cc1S(=O)(=O)N(C)C	none
CCOc1ccc(CN(C)C(=O)c2ccc(NC(=O)CC3SC(N4CCCC4)=NC3=O)cc2)cc1 (stereo not given)	none
CC(C)CN(C(=O)COC(=O)c1ccc(Br)cc1)c1c(N)n(Cc2ccccc2)c(=O)[nH]c1=O	none
C/C(=N\NC(=O)c1cccc(S(=O)(=O)N2CCCC2)c1)c1ccc(F)cc1	none
COc1ccc(CCNc2oc(COc3ccccc3F)nc2C#N)cc1OC	none (no result: RGS4 act, RGS4 inh)
CCOc1ccc2nc(SCC(=O)NCc3ccccc3OC)[nH]c2c1	MrgX1 allo act 15 | MrgX1 allo conf inactive | HEK293 Ca flux inactive | HEK293 Ca counter inactive | HEK293 Ca cntr2 inactive
COc1cc(CN2CCC(n3nccc3NC(=O)c3ccccc3OC)CC2)ccc1F	none
COc1cc(/C=C2/C(=N)N3C(=NC2=O)SN=C3S(=O)(=O)C(C)C)ccc1OC(=O)c1ccco1	MrgX1 allo act 38 | MrgX1 allo conf 37% | HEK293 Ca flux inactive | HEK293 Ca counter inactive | HEK293 Ca cntr2 inactive
Cc1ccc(C(=O)OCC(=O)Nc2cc(C(C)(C)C)nn2-c2ccccc2)c(O)c1	none
CSc1ccccc1NC(=O)c1ccccc1N(C)S(C)(=O)=O	MrgX1 allo act 8.17 | MrgX1 allo conf 10.0% | HEK293 Ca flux inactive | HEK293 Ca counter inactive | HEK293 Ca cntr2 inactive
CCN(CC)S(=O)(=O)c1cc(Br)c(C)cc1OC	MrgX1 allo act 8.64 | MrgX1 allo conf inactive | HEK293 Ca flux inactive | HEK293 Ca counter inactive | HEK293 Ca cntr2 inactive
Cc1cc(C(=O)CN2C(=O)NC3(CCC(C)CC3)C2=O)c(C)n1C (stereo not given)	MrgX1 allo act 12 | MrgX1 allo conf inactive | HEK293 Ca flux inactive | HEK293 Ca counter inactive | HEK293 Ca cntr2 inactive
CCN(CC(=O)NC1CC1)S(=O)(=O)c1ccc(OC)cc1	none
Clc1ccc(-c2cc3ccccc3nc2N2CCOCC2)cc1	MrgX1 allo act 10.8 | MrgX1 allo conf inactive | HEK293 Ca flux inactive | HEK293 Ca counter inactive | HEK293 Ca cntr2 inactive
CCn1c(=S)[nH]c2cc(C(=O)OC)ccc2c1=O	MrgX1 allo act 8.1 | MrgX1 allo conf inactive | HEK293 Ca flux inactive | HEK293 Ca counter inactive | HEK293 Ca cntr2 inactive
Cc1ccc(C(=O)N2CCN(c3ncccn3)CC2)c(C)c1	none
CC(=O)N1c2ccc(S(=O)(=O)N(C)Cc3ccccc3)cc2CC1C (stereo not given)	MrgX1 allo act 7.2 | MrgX1 allo conf inactive | HEK293 Ca flux inactive | HEK293 Ca counter inactive | HEK293 Ca cntr2 inactive
COc1cccc(-c2nn(-c3ccccc3)cc2CO)c1	MrgX1 allo act 12 | MrgX1 allo conf inactive | HEK293 Ca flux inactive | HEK293 Ca counter inactive | HEK293 Ca cntr2 inactive
CCN1CCN(CC(=O)Nc2ccc(Cl)c(Cl)c2)C(=O)C1=O	MrgX1 allo act 7.7 | MrgX1 allo conf inactive | HEK293 Ca flux inactive | HEK293 Ca counter inactive | HEK293 Ca cntr2 inactive
CCN1CC2=C(OC(N)=C(C#N)C2c2cccs2)/C(=C/c2cccs2)C1 (stereo not given)	MrgX1 allo act 8.2 | MrgX1 allo conf inactive | HEK293 Ca flux inactive | HEK293 Ca counter inactive | HEK293 Ca cntr2 inactive
COc1ccc(CNc2ccccc2)cc1Br	MrgX1 allo act 9.4 | MrgX1 allo conf inactive | HEK293 Ca flux inactive | HEK293 Ca counter inactive | HEK293 Ca cntr2 inactive
Cn1c(SCC(=O)NC2CCCCC2)nnc1-c1ccccc1O	none
CCOC(=O)c1c(C)[nH]c(C)c1C(=O)COC(=O)c1c(OC)cccc1OC	MrgX1 allo act 7.1 | MrgX1 allo conf inactive | HEK293 Ca flux inactive | HEK293 Ca counter inactive | HEK293 Ca cntr2 inactive
COc1cccc(OC)c1NC(=O)Cn1nc(C)c2ccccc2c1=O	none
COC(=O)c1c(NC(=O)COC(=O)c2ccc(Cl)cc2[N+](=O)[O-])sc2c1CCCCC2	none
COc1ccc(OC)c(-c2nc(C(=O)NCC3CCCO3)cc3c2[nH]c2ccccc23)c1 (stereo not given)	none
CCN1CC2=C(OC(N)=C(C#N)C2c2ccccc2)/C(=C\c2ccccc2)C1 (stereo not given)	MrgX1 allo act 22 | MrgX1 allo conf inactive | HEK293 Ca flux inactive | HEK293 Ca counter inactive | HEK293 Ca cntr2 inactive
COc1cc(-c2nc3ccccn3c2NCc2ccccc2)ccc1SC1CCCCC1	none
CCCc1cc(C(=O)N2CCCC(C(=O)c3cccc4ccccc34)C2)n(C)n1 (stereo not given)	MrgX1 allo act 12.2 | MrgX1 allo conf inactive | HEK293 Ca flux inactive | HEK293 Ca counter inactive | HEK293 Ca cntr2 inactive
NCC(c1ccccc1)c1c[nH]c2ccccc12 (stereo not given)	none
S=C(CN1CCCC1=S)NCCc1ccccc1	none
Cc1cccc(/C=C/C(=O)c2ccc(NC3=NCCCS3)cc2)c1	none
CC(=O)c1nnn(-c2nc(N)nc(N(c3ccccc3)c3ccccc3)n2)c1C	MrgX1 allo act 13 | MrgX1 allo conf 16% | HEK293 Ca flux inactive | HEK293 Ca counter inactive | HEK293 Ca cntr2 inactive
Cc1ccc(C(F)(F)F)cc1NC(N)=S	MrgX1 allo act 7.17 | MrgX1 allo conf inactive | HEK293 Ca flux inactive | HEK293 Ca counter inactive | HEK293 Ca cntr2 inactive

Bioassay records as filed in PubChem BioAssay.
